Reference: ChEMBL document CHEMBL3120073, “Simplified pretubulysin derivatives and their biological effects on cancer cells” (J Nat Prod, 2014)
The source made the active and inactive calls. The calls are words filed in the database; no cut-off is given here.

Tests used:
MDA-MB-231 [1] = experiment: Cell cycle arrest in human MDA-MB-231 cells assessed as accumulation at G2/M phase at 10 nM after 48 hrs by propidium iodide staining-based flow cytometry; type: functional
Tubulin (Homo sapiens) [2] = biological target: T1, Tubulin (Homo sapiens) (UniProt P68371+Q9H4B7+P0DPH7+P68366+Q13509+Q71U36+P04350+Q3ZCM7+P07437+P68363+Q9BQE3+Q6PEY2+Q13885+Q9BVA1+Q9BUF5); experiment: Inhibition of tubulin polymerization in human T24 cells at 10 nM after 24 hrs by Hoechst 33342 staining-based immunohistochemistry; type: cell-based; details: T-24
MDA-MB-231 [3] = experiment: Cell cycle arrest in human MDA-MB-231 cells assessed as accumulation at G2/M phase at 100 nM after 48 hrs by propidium iodide staining-based flow cytometry (reference value: 22%); type: functional
MDA-MB-231 [4] = experiment: Antimigratory activity against human MDA-MB-231 cells at 1 uM after 18 hrs by wound healing assay; type: functional, cell-based
In short: (§1)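 MDA-MB-231 grown to 100% confluence in 96-well plates (2 × 10^5 per well). A ~1 mm scratch was made, detached cells were washed off and compound or DMSO was added for 16–18 h. Cells were fixed in 4% formaldehyde, stained with crystal violet and imaged. Covered area was corrected by an unscratched-and-fixed 0% control and expressed relative to DMSO (100%). Three independent experiments, quintuplicate.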

[5] = Cytotoxicity against human HMEC1 cells after 72 hrs by crystal violet staining assay; type: functional, cell-based; details: HMEC-1, 72 h
MDA-MB-231 [6] = experiment: Cytotoxicity against human MDA-MB-231 cells at 1 to 1000 nM after 72 hrs by CellTitre-Blue assay; type: functional, cell-based
In short: (§2)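 MDA-MB-231 cells in 96-well plates were exposed to serial dilutions (0.1–1000 nM) for 72 h. CellTiterBlue reagent was added for 2 h at 37 °C and fluorescence was read. Viability is expressed as % of mock-treated control, from which IC50 was taken. Three independent experiments, quadruplicate.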

Tubulin (Homo sapiens) [7] = biological target: T1, Tubulin (Homo sapiens); experiment: Inhibition of tubulin polymerization in human MDA-MB-231 cells assessed as disruption of tubulin cytoskeleton at 10 nM after 24 hrs by Hoechst 33342 staining-based immunohistochemistry; type: cell-based
In short: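 MDA-MB-231 cells treated 24 h at 1, 10, 100 or 1000 nM, or DMSO 0.1%. Extracted 2 min in PIPES pH 6.8/MgCl2/EGTA/0.5% Triton buffer, fixed with 0.5% glutaraldehyde, reduced with NaBH4, blocked with 0.2% BSA. Anti-α-tubulin 1 h, then AlexaFluor 488 secondary plus Hoechst 33342 for 45 min. Imaged by laser scanning microscopy.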

CCRF-CEM VCR/R [8] = experiment: (§3) Induction of apoptosis in human CCRF-CEM VCR/R cells at 1 uM after 72 hrs by CellTitre-Blue assay relative to control; type: functional
In short: (§4)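 CCRF-CEM-VCR-R cells treated 72 h at 2.5, 1, 0.1 or 0.01 μM; vincristine reference at 2.5 μM. Viability read by CellTiterBlue, reagent added for 2 h at 37 °C, fluorescence measured. Results given as percent of mock-treated control. Three independent experiments in quadruplicate, means ± SEM, t test.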

MDA-MB-231 [9] = experiment: Cytotoxicity against human MDA-MB-231 cells after 72 hrs by CellTitre-Blue assay; type: functional, cell-based; details: MDA-MB-231, 72 h; in short: as §2
MDA-MB-231 [10] = experiment: Antimigratory activity against human MDA-MB-231 cells assessed as reduction in wound closure at 100 nM after 18 hrs by wound healing assay; type: functional; design: scale not given: the % may be the effect or the level left; in short: as §1
MDA-MB-231 [11] = experiment: Cell cycle arrest in human MDA-MB-231 cells assessed as reduction in G1 phase at 100 nM after 48 hrs by propidium iodide staining-based flow cytometry; type: functional
CCRF-CEM VCR/R [12] = experiment: (§5) Induction of apoptosis in human CCRF-CEM VCR/R cells at 2.5 uM after 72 hrs by CellTitre-Blue assay relative to control; type: functional; in short: as §4
PBMC = experiment: Cytotoxicity against human PBMC at 1 uM after 24 to 72 hrs by MTT assay; type: cell-based
MDA-MB-231 [13] = experiment: Cell cycle arrest in human MDA-MB-231 cells assessed as accumulation at G2/M phase at 10 nM after 48 hrs by propidium iodide staining-based flow cytometry (reference value: 22%); type: functional
[14] = as §3; type: functional; in short: as §4
[15] = as §5; type: functional; in short: as §4
[16] = Induction of apoptosis in human CCRF-CEM VCR/R cells at 1 uM after 48 hrs by propidium iodide staining-based flow cytometry; type: functional
In short: (§6)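 CCRF-CEM or CCRF-CEM-VCR-R cells were treated for 48 h. Cells were permeabilized in hypotonic propidium iodide solution and analysed by flow cytometry in logarithmic mode. Apoptosis was scored as the sub-G1 (DNA fragmentation) percentage.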

CCRF-CEM = experiment: Induction of apoptosis in human CCRF-CEM cells at 1 to 100 nM after 48 hrs by propidium iodide staining-based flow cytometry; type: functional, cell-based; in short: as §6
[17] = Induction of apoptosis in human CCRF-CEM VCR/R cells assessed as cell viability at 2.5 uM after 72 hrs by CellTitre-Blue assay relative to control; type: functional; details: read-out: Activity
In short: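 Vincristine-resistant CCRF-CEM-VCR-R cells in 96-well plates were treated for 72 h at 0.01, 0.1, 1 or 2.5 μM. Viability was read by CellTiterBlue as % of mock-treated control. Three independent experiments, quadruplicate; t test.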

Tubulin (Homo sapiens) [18] = biological target: T1, Tubulin (Homo sapiens); experiment: Inhibition of tubulin polymerization in human MDA-MB-231 cells assessed as disruption of tubulin cytoskeleton at 100 nM after 24 hrs by Hoechst 33342 staining-based immunohistochemistry; type: cell-based
In short: (§7)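 Cells (MDA-MB-231, or T-24 bladder carcinoma) were treated for 24 h at 1–1000 nM, or with DMSO (0.1%). Monomers were extracted for 2 min (80 mM PIPES pH 6.8, 1 mM MgCl2, 5 mM EGTA, 0.5% Triton X-100), then fixed with 0.5% glutaraldehyde and reduced with NaBH4. Staining used BSA blocking, anti-α-tubulin, an AlexaFluor 488 secondary and Hoechst 33342, with confocal imaging.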

Tubulin (Homo sapiens) [19] = biological target: T1, Tubulin (Homo sapiens); experiment: Inhibition of tubulin polymerization in human T24 cells at 100 nM after 24 hrs by Hoechst 33342 staining-based immunohistochemistry; type: cell-based; details: T-24; in short: as §7

| SMILES | Activity (MDA-MB-231 [1]) | inhibition (Tubulin (Homo sapiens) [2]) | Activity (MDA-MB-231 [3]) [%] | Activity (MDA-MB-231 [4]) | EC50 [5] [nM] | Activity (MDA-MB-231 [6]) | inhibition (Tubulin (Homo sapiens) [7]) | IC50 (MDA-MB-231 [9]) [nM] | Activity (MDA-MB-231 [10]) | Activity (MDA-MB-231 [11]) | Activity (CCRF-CEM VCR/R [12]) | also measured |
| --- | --- | --- | --- | --- | --- | --- | --- | --- | --- | --- | --- | --- |
| CC[C@H](C)[C@H](NC(=O)[C@H]1CCCCN1C)C(=O)N(C)[C@H](CCc1nc(C(=O)N[C@H](CCC(=O)O)Cc2ccccc2)cs1)C(C)C | inactive | Active | 60 | Active | 4.4 | Active | Active | 10.1 | 35% | Active | Active | Activity (CCRF-CEM VCR/R [8]): Active |
| CC[C@H](C)[C@H](NC(=O)[C@H]1CCCCN1C)C(=O)N(C)[C@H](CCc1nc(C(=O)N[C@@H](Cc2ccccc2)C[C@H](C)C(=O)O)cs1)C(C)C |  | Active |  | Active |  | Active | Active | 0.6 |  |  |  | Activity (PBMC): Toxic; Activity (MDA-MB-231 [13]): >30%; Activity [14]: 70%; Activity [15]: 30% |
| CC[C@]1(O)C[C@H]2CN(CCc3c([nH]c4ccccc34)[C@@](C(=O)OC)(c3cc4c(cc3OC)N(C=O)[C@H]3[C@@](O)(C(=O)OC)[C@H](OC(C)=O)[C@]5(CC)C=CCN6CC[C@]43[C@@H]65)C2)C1 [VINCRISTINE] |  |  |  |  |  |  |  | 1.6 |  |  |  | Activity [16]: 20%; Activity (CCRF-CEM): Active; viability at 2.5 µM [17]: 80% |
| CC[C@H](C)[C@H](NC(=O)[C@H]1CCCCN1C)C(=O)N(C)[C@H](CCc1cccc(C(=O)N[C@@H](Cc2ccccc2)C[C@H](C)C(=O)O)c1)C(C)C | inactive |  | 33 | Active | 13.2 | Active |  | 100 | inactive | Active | Active | inhibition (Tubulin (Homo sapiens) [18]): Active; inhibition (Tubulin (Homo sapiens) [19]): Active |
